Results: article PMC7564034 (Acta Pharmaceutica Sinica. B, 2019)
Read-outs that look alike come from different tables or passages of the source.

Columns and labels:
[1] = system: tumor vessels in LoVo xenografts; experiment: CD31/α-SMA double staining, pericyte coverage around tumor vessels; type: in vivo, Balb/c nude mice; conditions: 15 days i.p.; SMI, Rd-H 5 mg/kg; vs vehicle
Outline: (§1)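 Tumors from mice given test compound i.p. for 15 days were fixed in 4% PFA and cut into 12 μm sections. Sections were stained overnight with anti-CD31 at 1:100; for pericyte coverage, anti-SMA at 1:100 was added. Cy5- or Cy2-conjugated secondary (1:200) was applied for 1 h at 37 °C. Confocal Z-stacks were reconstructed in 3D or as maximum intensity projections. Compared with vehicle.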

[2] = system: tumor vessels in LoVo xenografts; experiment: CD31 staining of tumor slides, microvessels and vessel branches; type: in vivo, Balb/c nude mice; conditions: 15 days i.p.
Outline: as §1

[3] = type: in vivo, Balb/c nude mice harboring LoVo xenografts; conditions: for Cmax / Tmax: Balb/c nude, mouse, plasma
Outline: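 Male LoVo-xenograft nude mice (6 weeks old) received 10 mL/kg i.p., either once or daily for 8 days. Blood (~0.1 mL) was drawn from the oculi chorioideae vein into heparin tubes between 5 min and 96 h after the last dose, 5 mice per time point. Plasma was spun at 8000 rpm for 5 min and extracted with methanol. AUC0–∞ and the multiple/single ratio were derived.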

[4] = type: in vivo, Balb/c nude mice harboring LoVo xenografts; conditions: for AUC0–∞ ratio Multiple/Single in tumors: 8-day vs single SMI 10 mL/kg/day i.p.
[5] = type: in vivo, Balb/c nude mice harboring LoVo xenografts; conditions: 20 min after 15-day SMI treatment
Outline: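 Male 6-week Balb/c nude mice (18 ± 1 g) bearing LoVo xenografts were given SMI intraperitoneally for 15 days. Tumors collected 20 min after the final dose were minced and digested 1 h in DMEM with 2 mg/mL collagenase type I and 0.1 mg/mL DNase I. Cells were split into endothelial, hematopoietic and other fractions; purity was checked by flow cytometry (anti-mouse CD45, viability stain). n = 3, mean ± SEM.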

[6] = Constituent ratio of ginsenosides in SMI, plasma, tumor and endothelial cells; type: in vivo, Balb/c nude mice harboring LoVo xenografts; conditions: 20 min after 15-day SMI treatment
Outline: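 Tissues were sampled 20 min after the last dose of a 15-day i.p. course. Tumors were digested 1 h in DMEM with collagenase I (2 mg/mL) and DNase I (0.1 mg/mL), then strained through 40 μm mesh. CD31+ cells were enriched with PE anti-mouse CD31 and anti-PE magnetic particles, with purity checked by CD45/viability flow cytometry; n = 3. Each ratio = concentration of the constituent / summed eight ginsenosides.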

VEGF = experiment: ELISA of VEGF secretion in tumors; type: in vivo, Balb/c mice harboring LoVo xenografts; conditions: 15 days i.p., vs vehicle
Outline: (§2)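 Mice received test compound i.p. for 15 days. Tumors were harvested 20 min after the final dose and homogenized in RIPA buffer. VEGF and FGF were quantified by ELISA kit and normalized to protein content measured by BCA assay. Compared with vehicle.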

FGF = experiment: ELISA of FGF secretion in tumors; type: in vivo, Balb/c mice harboring LoVo xenografts; conditions: 15 days i.p.; SMI, Rd-H 5 mg/kg, Rb1, Rg1; vs vehicle
Outline: as §2

HUVECs [7] = experiment: Cell viability assay; type: cell-based, human; conditions: Rd 1–50 μmol/L, SMI 5 μL/mL; 24 h; normoxia or hypoxia
Outline: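 HUVECs were exposed to test compound for 24 h under normoxia or hypoxia (1% O2, 5% CO2). Viability was measured by MTT and expressed as a percentage of DMSO-treated cells under normoxia; n = 6.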

HUVECs [8] = experiment: EDU staining; type: cell-based, human; conditions: Rd 2, 10, 50 μmol/L; 24 h; hypoxia
HUVECs [9] = experiment: Wound healing migration assay; type: cell-based, human; conditions: 24 h
Outline: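 Confluent HUVEC monolayers were scratched with sterile pipette tips and given fresh DMEM containing test compound. Cells were incubated under normoxia or hypoxia (1% O2, 5% CO2) and imaged at 0 and 24 h. Migration length = (scratch area 0 h − scratch area 24 h)/scratch length; n = 6.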

HUVECs [10] = experiment: Capillary-like tube formation assay; type: cell-based; conditions: Homo sapiens, HUVEC, read-out: Inhibition of tube formation ability of HUVECs
Outline: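 Conditioned medium was taken as supernatant after 24 h exposure to test compound (2, 10, 50 μmol/L). HUVECs were seeded at 5 × 10^4 cells/well on Matrigel and treated with this medium for 5.5 h under normoxia or hypoxia (1% O2, 5% CO2). Tubes were stained with calcein for 0.5 h before imaging.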

LoVo xenografts = experiment: Xenograft tumor growth, SMI or Rd combined with 5FU, 20-day treatment; type: in vivo, Balb/c mice; conditions: SMI 10 mL/kg/day or Rd 5 mg/kg/day i.p., 20 days, without 5FU
Outline: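 LoVo-xenograft mice with all tumors above 50 mm3 were dosed i.p. for 20 days: 10 mL/kg/day, 5 mg/kg/day, and/or 5FU 15 mg/kg every 3 days. Body weight and tumor axes were recorded daily; tumor volume = 1/2 × a × b². Tumors were resected after treatment. Weight change was read after 17 days; mean ± SEM.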

HUVEC = experiment: Uptake of ginsenosides by HUVEC in vitro; type: cell-based, human; conditions: compared to Rb1 and Rb2 (Fig. S5)
LoVo = experiment: Uptake of ginsenosides by LoVo in vitro; type: cell-based, human; conditions: compared to Rb1 and Rb2 (Fig. S5)
[11] = type: in vivo, mice harboring xenograft tumors; conditions: after intraperitoneal injection of Rb1, Rc, or Rd; data not shown
[12] = SMI i.p., single or multiple not given
[13] = after eight days of SMI 10 mL/kg/day i.p.
[14] = single dose of SMI 10 mL/kg i.p.

CC(C)=CCC[C@](C)(O[C@@H]1O[C@H](CO)[C@@H](O)[C@H](O)[C@H]1O)[C@H]1CC[C@]2(C)[C@@H]1[C@H](O)C[C@@H]1[C@@]3(C)CC[C@H](O[C@@H]4O[C@H](CO)[C@@H](O)[C@H](O)[C@H]4O[C@@H]4O[C@H](CO)[C@@H](O)[C@H](O)[C@H]4O)C(C)(C)[C@@H]3CC[C@]12C [Rd, ginsenoside Rd]
Increase of pericyte coverage around microvessels [1]: 2.1 fold
Effect on microvessels, branches and pericyte coverage ([2]; Rd-L 0.5 mg/kg): very modest effects
Decrease of the number of CD31+ microvessels ([2]; SMI, Rd-H 5 mg/kg, vs vehicle): 37%
Decrease of vessel branches ([2]; SMI, Rd-H 5 mg/kg, vs vehicle): 59%
AUC0–∞ ratio Multiple/Single in plasma ([3]; 8-day vs single SMI 10 mL/kg/day i.p.): 5.28
Cmax ([3]; intraperitoneal, 10 mL/kg): ~10 µM
Cmax ([3]; ip, 10 mL/kg): 3200 ng/mL
Tmax ([3]; ip, 10 mL/kg): 240 min
Cmax ([3]; ip, 10 mL/kg/day): 10400 ng/mL
Tmax ([3]; ip, 10 mL/kg/day): 120 min
AUC0–∞ in plasma relative to those of Re, Rg1, Rg3 and Ro ([3]; after single or multiple SMI administration): more than 20 times
AUC0–∞ ratio Multiple/Single in tumors [4]: 10.53
AUC0–∞ of Rd in tumors, times higher than that of Rb1 [4, 12]: 8.0 times
AUC0–∞ of Rd in tumors, times higher than that of Rb2/Rb3 [4, 12]: 7.3 times
AUC0–∞ of Rd in tumors, times higher than that of Rc [4, 12]: 3.6 times
AUC0–∞ of Rd in tumors, times higher than that of Ro [4, 12]: 266.6 times
Concentration of ginsenosides, endothelial cells (TECs) [5]: most abundant distribution in TECs
Constituent ratio in TECs [6]: 40.3%
Constituent ratio in plasma [6]: 16.0%
Constituent ratio in tumor tissues [6]: 34.3%
Reduction of the secretion of VEGF in tumors (VEGF; Rd-L 0.5 mg/kg): 32%
Reduction of the secretion of VEGF in tumors (VEGF; SMI, Rd-H 5 mg/kg, Rb1, Rg1): 32%
Suppression of the secretion of FGF in tumors (FGF): 68%
Effect on cell viability of HUVECs (HUVECs [7]): no effect on the cell viability
Effect on cellular proliferation of HUVECs (EDU/HOECHST) (HUVECs [8]): no significant effect on cellular proliferation
Suppression of hypoxia-induced HUVEC migration (HUVECs [9]; 50 μmol/L): 88%
Effect on HUVECs migration (HUVECs [9]; Rd 2, 10 and 50 μmol/L or SMI, hypoxia): suppressed HUVECs migration concentration-dependently
inhibition at 2 µM (HUVECs [10]): 18%
inhibition at 10 µM (HUVECs [10]): 40%
inhibition at 50 µM (HUVECs [10]): 56%
Effect on tumor growth, given alone (LoVo xenografts): no significant effect on tumor growth
Uptake by HUVEC (HUVEC): superior uptake
Uptake by LoVo (LoVo): superior uptake

CC(C)=CCC[C@](C)(O[C@@H]1O[C@H](CO)[C@@H](O)[C@H](O)[C@H]1O)[C@H]1CC[C@]2(C)[C@@H]1[C@H](O)C[C@@H]1[C@@]3(C)CC[C@H](O)C(C)(C)[C@@H]3[C@@H](O[C@@H]3O[C@H](CO)[C@@H](O)[C@H](O)[C@H]3O[C@@H]3O[C@@H](C)[C@H](O)[C@@H](O)[C@H]3O)C[C@]12C [Re]
Cmax ([3]; ip, 10 mL/kg): 1600 ng/mL
Tmax ([3]; ip, 10 mL/kg): 10 min
Cmax ([3]; ip, 10 mL/kg/day): 1300 ng/mL
Tmax ([3]; ip, 10 mL/kg/day): 10 min

CC(C)=CCC[C@](C)(O[C@@H]1O[C@H](CO)[C@@H](O)[C@H](O)[C@H]1O)[C@H]1CC[C@]2(C)[C@@H]1[C@H](O)C[C@@H]1[C@@]3(C)CC[C@H](O)C(C)(C)[C@@H]3[C@@H](O[C@@H]3O[C@H](CO)[C@@H](O)[C@H](O)[C@H]3O)C[C@]12C [Rg1]
Cmax ([3]; ip, 10 mL/kg): 2000 ng/mL
Tmax ([3]; ip, 10 mL/kg): 10 min
Cmax ([3]; ip, 10 mL/kg/day): 2100 ng/mL
Tmax ([3]; ip, 10 mL/kg/day): 10 min
Reduction of the secretion of VEGF in tumors (VEGF; SMI, Rd-H 5 mg/kg, Rb1, Rg1): 1%
Suppression of the secretion of FGF in tumors (FGF): 97%

CC(C)=CCC[C@](C)(O)[C@H]1CC[C@]2(C)[C@@H]1[C@H](O)C[C@@H]1[C@@]3(C)CC[C@H](O[C@@H]4O[C@H](CO)[C@@H](O)[C@H](O)[C@H]4O[C@@H]4O[C@H](CO)[C@@H](O)[C@H](O)[C@H]4O)C(C)(C)[C@@H]3CC[C@]12C [Rg3]
Cmax in plasma [3, 13]: 300 ng/mL
Time of maximum concentration in plasma [3, 13]: 20 min
Cmax in plasma [3, 14]: 100 ng/mL
Time of maximum concentration in plasma [3, 14]: 60 min
Detection in tumors over time ([4]; 20 min, 2, 12, 24, 96 h after single or multiple SMI administration): could not be identified at any time
Detection in plasma or tumor tissues [11]: neither Rg3 nor CK could be detected

CC1(C)CC[C@]2(C(=O)O[C@@H]3O[C@H](CO)[C@@H](O)[C@H](O)[C@H]3O)CC[C@]3(C)C(=CC[C@@H]4[C@@]5(C)CC[C@H](O[C@@H]6O[C@H](C(=O)O)[C@@H](O)[C@H](O)[C@H]6O[C@@H]6O[C@H](CO)[C@@H](O)[C@H](O)[C@H]6O)C(C)(C)[C@@H]5CC[C@]43C)[C@@H]2C1 [Ro, ginsenoside Ro]
Cmax in plasma [3, 13]: 3700 ng/mL
Time of maximum concentration in plasma [3, 13]: 20 min
Cmax in plasma [3, 14]: 3900 ng/mL
Time of maximum concentration in plasma [3, 14]: 60 min
AUC0–∞ ratio Multiple/Single in tumors [4]: 0.92
